Screens as filed in PubChem BioAssay.
TDP2 inh = human TDP2 enzyme inhibitors, primary screen, biochemical, epi absorbance, recombinant enzyme | Tyrosyl-DNA phosphodiesterase 2 (Homo sapiens), O95551 | T5PNP hydrolysis, p-nitrophenol absorbance 415 nm | inhibition, % at 12.8 µM | 0.34% of 370,000 active;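 active = inhibition above the mean of all tested compounds plus 3 SD, set per campaign, cut at about 25% in these data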;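 also: 0% = DMSO with enzyme and 100% = buffer with substrate but no TDP2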
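test system = human TDP2 enzyme | input = TDP2 enzyme at 120 nM final | medium = 50 mM Tris-HCl pH 7.5 with Mg2+, KCl, DTT, BSA | also added = T5PNP substrate, 5 mM | times = 2 h at 37 °C | technique = epi absorbance | benchmarks = high control without enzyme, low control DMSO plus TDP2 | replication = each compound tested once, singlicate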
MBD2 inh = inhibitors of MBD2 binding to methylated DNA, primary screen, biochemical, TR-FRET, DNA-binding domain, human; inhibition, % at 4.4 µM; 0.31% of 370,000 active; Methyl-CpG-binding domain protein 2 (Homo sapiens), Q9UBB5; MBD2 binding to methylated oligonucleotide; in the data active = inhibition above about 13%
PRMT1 FP inh = PRMT1 methyltransferase inhibitors, primary screen, biochemical, fluorescence polarization; recombinant PRMT1, activity-based probe fluorescence polarization; inhibition, % at 2.79 µM; 1.3% of 370,000 active;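 active = inhibition above about 21% made by adding two undisclosed values, limit read from the data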
UHRF1 MBD2 ctr = UHRF1 methylated DNA binding inhibitors, primary screen, counter-screen for MBD2 inhibitor project, biochemical, TR-FRET, human UHRF1, single concentration; E3 ubiquitin-protein ligase UHRF1 (Homo sapiens), Q96T88; UHRF1 binding to methylated oligo; inhibition, % at 4.4 µM; 0.75% of 370,000 active; in the data active = inhibition above about 21%;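 also: UHRF1 SRA domain binding a hemimethylated CpG hairpin DNA probe; 0% = median of test compound wells and 100% = reference inhibitor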
LEDGF integ inh = blockers of LEDGF/p75-dependent integrase strand transfer – biochemical, TR-FRET, high throughput, primary screen | TR-FRET IN-LEDGF/p75 DNA integration, Eu/Cy5 | 0.64% of 370,000 active | inhibition, % at 3.7 µM | HIV-1 integrase (with human LEDGF/p75);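 active = inhibition above the screen-wide mean plus 3 SD, cut at about 13% in these data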;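 also: signal is the Cy5 over europium emission ratio at 671 and 618 nm; 0% = plate median of compound wells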
SIAE primary = human SIAE inhibitors, primary screen, biochemical, fluorescence polarization, FP-Rh probe, 1536-well HTS; SIAE FP-Rh probe binding; inhibition, % at 9.66 µM; 0.69% of 370,000 active; Sialate O-acetylesterase (Homo sapiens), Q9HAT2;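 active = inhibition above a cutoff: mean of compounds within the control limits plus 3 SD of those, cut at about 17% in these data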;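 also: 0% = plate median of compound wells and 100% = probe without SIAE protein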
Target sequence (Q9HAT2 whole entry, looked up): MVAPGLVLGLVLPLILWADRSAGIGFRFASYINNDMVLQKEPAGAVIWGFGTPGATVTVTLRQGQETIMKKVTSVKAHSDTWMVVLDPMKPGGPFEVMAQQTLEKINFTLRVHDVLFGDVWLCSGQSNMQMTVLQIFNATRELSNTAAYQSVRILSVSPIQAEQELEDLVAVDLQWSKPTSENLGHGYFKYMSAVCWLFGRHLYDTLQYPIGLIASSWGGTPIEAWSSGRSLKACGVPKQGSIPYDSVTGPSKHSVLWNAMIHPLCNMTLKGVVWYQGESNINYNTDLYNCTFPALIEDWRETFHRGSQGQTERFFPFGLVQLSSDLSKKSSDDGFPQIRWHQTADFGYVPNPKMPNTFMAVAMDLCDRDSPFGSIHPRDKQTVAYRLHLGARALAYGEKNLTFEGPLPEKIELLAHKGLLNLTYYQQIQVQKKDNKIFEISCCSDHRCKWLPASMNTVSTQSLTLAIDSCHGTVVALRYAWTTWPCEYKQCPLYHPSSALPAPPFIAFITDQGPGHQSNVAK
TDP2 inh conf = human TDP2 enzyme inhibitors, retest, confirmation, biochemical, epi absorbance, recombinant enzyme | shares compounds with TDP2 inh | absorbance read-out | inhibition, % at 12.8 µM | 22% of 1,100 active | AID 743263, 2014; in the data active = inhibition above about 25%;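 also: 0% = vehicle with enzyme and 100% = no enzyme buffer only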
An asterisk follows results filed as active; . = not tested or not shown. This is a sample that favours compounds with a hit; in the whole collection about 3.3% have one here.

SMILES | TDP2 inh | MBD2 inh | PRMT1 FP inh | UHRF1 MBD2 ctr | LEDGF integ inh | SIAE primary | TDP2 inh conf
COc1cc(C2C(C#N)=C(N)Oc3n[nH]c(-c4cccnc4)c32)ccc1OCC(N)=O (stereo not drawn) | 52* | -12 | -6 | -7 | 9 | 4 | -3
CC(=O)C1=C(C)OC2(O)c3ccccc3C(=O)C12O (stereo not drawn) | 57* | -1 | 1 | 2 | 0 | 0 | 61*
Cc1cc(C)c(NC(=O)c2ccc3c(c2)NC(=O)C(C)S3)c(C)c1 (stereo not drawn) | 8 | -2 | 1 | 0 | -3 | 4 | .
COc1cccc(NC(=S)N(CCc2c(C)[nH]c3ccc(C)cc23)Cc2cccs2)c1 | -3 | 4 | -2 | -1 | -4 | 11 | .
CCOC(=O)[C@]12CCCC=C1N(Cc1ccc(OC)cc1)C(=O)[C@@H]2CC(=O)NCc1ccccc1 | 5 | -1 | 1 | 0 | -4 | 10 | .
O=C1CCC(=O)N1CC(=O)N1CCCc2ccccc21 | 25* | 0 | 6 | 2 | -1 | -6 | 13
O=C(NC1C(=O)NNC1c1ccccc1)c1ccc(F)cc1 (stereo not drawn) | 26* | -7 | 2 | -3 | 5 | 3 | 6
Cc1ccc(-n2c3nc(=O)[nH]c(=O)c-3cc3cc([N+](=O)[O-])ccc32)cc1 | 46* | -1 | 0 | 3 | -1 | 3 | 41*
Cc1ccc([N+](=O)[O-])cc1S(=O)(=O)NCC1COc2ccccc2O1 (stereo not drawn) | 45* | -1 | 3 | 1 | -2 | 2 | -3
Cc1[nH]n(-c2ccccc2)c(=O)c1S(=O)(=O)c1ccccc1 | 49* | -5 | 11 | -3 | -1 | 10 | 18
Cc1cc(=O)[nH]c(SCC(=O)Nc2ccc(F)c(F)c2)n1 | -3 | 2 | 3 | 0 | -1 | -1 | .
CC1CC(=O)C2=C(C1)OC(N)=C(C#N)C2c1coc2ccccc2c1=O (stereo not drawn) | 26* | 0 | -2 | 16 | -2 | -4 | 9
O=C(CSc1nnc(-c2cccs2)n1Cc1ccco1)Nc1ccc(Oc2ccccc2)cc1 | -10 | -1 | 1 | 0 | 4 | -13 | .
CC1(C)CNc2cc(N)ccc2S1 | 38* | -10 | 12 | -2 | 13 | 6 | 0
CCCCn1c(N)c(N(CC(C)C)C(=O)c2cccc(OCc3ccccc3)c2)c(=O)[nH]c1=O | 25* | -2 | 0 | 2 | -1 | 3 | -4
Cc1cc(C)c(C#N)c(N2CCN(c3ccc(F)cc3)CC2)n1 | 36* | 7 | -2 | 5 | 1 | 3 | 3
CC1=C(C(=O)OC(C)C)C2(O)C(=O)c3ccccc3C2(O)N1 (stereo not drawn) | 44* | -8 | 2 | -7 | 3 | -2 | 13
COC(=O)[C@]12C[C@H](CC(=O)NCCc3ccccc3OC)C(=O)N(Cc3ccc4c(c3)OCO4)C1=C[C@H](C(C)(C)C)O[C@@H]2C | 1 | 0 | 2 | 2 | -1 | -2 | .
CN(CCCC(=O)Nc1ccc(OC(F)F)cc1)S(=O)(=O)c1ccc(F)cc1 | 28* | 1 | -1 | 0 | -2 | 10 | 6
CCCOc1cc(N(CC)CC)ccc1/C=C(/C#N)c1nc2ccc(C)cc2[nH]1 | 1 | 1 | -10 | -10 | 0 | 0 | .
